Measurements: the RNAGym collection of RNA variant scans (doi:10.1126/science.aae0568)
Variants at the floor of the assay were thinned out.

B1: tRNA (parent)
chain: GUUCCGUUGGCGUAAUGGUAACGCGUCUCCCUCCUAAGGAGAAGACUGCGGGUUCGAGUCCCGUACGGAACG

Variants of: B1
Assay: yeast fitness relative to wild type (ratio to wild type); higher = fitter; tRNA-Arg(CCU), competitive growth, 37 C, YPD
Procedure, shortened: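 Variants of the tRNA-Arg(CCU) gene were chemically synthesised with a 3% per-site mutation rate across 69 sites and placed at the native genomic locus in Saccharomyces cerevisiae. Six parallel replicates of the pooled strains were competed in YPD at 37°C for 24 hours, and gene amplicons from the start and end populations were read by 100-nucleotide paired-end sequencing. Darwinian fitness relative to wild type was derived from changes in genotype frequencies. Genotypes required ≥ 100 starting reads, and estimates < 0.5 were set to 0.5.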
In the case of GUUCAGUUGGCGUAAUGGUAACGCGUCUCCCUGCUAAGGAGAAGACUGCGGGUUCGAGUCCCGUACGGAACG [C5A C33G], the yeast fitness is reported as 0.698.
For GUUCAGUUGGCGUAAUGGUAACGCGUCUCCCUGAUAAGGCGAAGACUGCGGGUUUGAGUCCCGUCCGGAACG [C5A C33G C34A A40C C55U A65C], the yeast fitness was at most 0.5.
In the case of GUUCAGUUGGCGUAAUGGUAACGCGUCUCCCUGUUAAGGAGAAGACUGCGGGUUCGAGUCCCGUACGGAACG [C5A C33G C34U], the yeast fitness is reported as at most 0.5.
Variant GUUCAGUUGGCGUAAUGGUAACGCGUCUCCCUUCUAAGGAGAAGACUGCGGGUUCGAGUCCCGUACAGAACG [C5A C33U G67A] has a yeast fitness of 0.593.
For GUUCAGUUGGCGUAAUGGUAACGCGUCUCCCUCAUAAGGAGAAGAUUGCGGGUUCGGGUCCCGUACGGAACG [C5A C34A C46U A57G], the yeast fitness was at most 0.5.
GUUCAGUUGGCGUAAUGGUAACGCGUCUCCCUCCUAAGGAGAAGAAUGCGGGUUCGAGUCCCGUACGGAACG [C5A C46A] showed a yeast fitness of 0.97.
In the case of GUUCAGUUGGCGUAAUGGUAACGCGUCUCCCUCCUAAGGAGAAGAAUGCGGGUUCCAGUCCCGUACGAAGCG [C5A C46A G56C G68A A70G], the yeast fitness is reported as at most 0.5.
For GUUCAGUUGGCGUAAUGGUAACGCGUCUCCCUCCUAAGGAGAAGACUGCGGGUUCGAGUGCCGUACGGAACG [C5A C60G], the yeast fitness was 0.551.
Variant GUUCAGUUGGCGUAAUGGUAACGCGUCUCCCUCCUAAGGAGAAGACUGCGGGUUCGAGUGGCGUACGGAACG [C5A C60G C61G] has a yeast fitness of 0.544.
Work on GUUCAGUUGGCGUAAUGGUAACGCGUCUCCCUCCUAAGGAGAAGACUGCGGGUUCGAGUGCCGUAUAGAACG [C5A C60G C66U G67A] yielded a yeast fitness of at most 0.5.
For GUUCAGUUGGCGUAAUGGUAACGCGUCUCCCUCCUAAGGAGAAGACUGCGGGUUCGAGUUCCGUACGGAGCG [C5A C60U A70G], the yeast fitness was at most 0.5.
GUUCAGUUGGCGUAAUGGUAACGCGUCUCCCUCCUAAGGAGAAGACUGCGGGUUCGAGUUGCGUACGGAACG [C5A C60U C61G] gave a yeast fitness of at most 0.5.
With GUUCAGUUGGCGUAAUGGUAACGCGUCUCCCUCCUAAGGAGAAGACUGCGGGUUCGAGUCCGGUAAGGAACG [C5A C62G C66A] the yeast fitness was at most 0.5.
GUUCAGUUGGCGUAAUGGUAACGCGUCUCCCUCCUAAGGAGAAGACUGCGGGUUCGAGUCCUGUACGGAACG [C5A C62U] showed a yeast fitness of 0.954.
Work on GUUCAAAUGGCGUAAUGGUAACGCGUCUCCCUCCUAAGGAGAUAAAUGCGGGUUCGAGUCCCGUACGGAACG [C5A G6A U7A A43U G44A C46A] yielded a yeast fitness of 0.691.
In the case of GUUCACUUGACGUAAUGGUAACGCGUCUCCCUCCUAAGGAGCAGACUGCGGGUUCGAGUCCCGUACGGAACG [C5A G6C G10A A42C], the yeast fitness is reported as at most 0.5.
For GUUCAGUUAACGUAAUGGUGACGCGUCUCCCUCCUAAGGAGAAGACUGCGGGUUCGAGUCCCGUACGGAACG [C5A G9A G10A A20G], the yeast fitness was at most 0.5.
GUUCAGUUAGCGUAAUGGUAACGCAUCUCCCUCCUAAGGAGAAGACUGCGGGUUCGAGUCCCGUACGGUACG [C5A G9A G25A A69U] gave a yeast fitness of at most 0.5.
Work on GUUCAGUUAGCGUAAUGGUAACGCGUCUCCCUCCUAAGGAAAAGACUGCGGGUUCGAGUCCCGAACGGAACG [C5A G9A G41A U64A] yielded a yeast fitness of at most 0.5.
In the case of GUUCAGUUGCCGUAAUGGUAACGGGUCUCCCUCCUAAGGAGAAGACUGCGGGUUCGAGUCCCGUACGGAACG [C5A G10C C24G], the yeast fitness is reported as at most 0.5.
Work on GUUCAGUUGCCAUAAUGGUAACACGUCUCCCUCCUAAGGAGAAGACUGCGGGUUCGAGUCCCGUACGGAACG [C5A G10C G12A G23A] yielded a yeast fitness of at most 0.5.
With GUUCAGUUGGCAUAAUGGUAACGCGUCUCCCUUCUAAGGAGAAGACUGCGGGUUCGAGUCCCGUACGGAACG [C5A G12A C33U] the yeast fitness was at most 0.5.
In the case of GUUCAGUUGGCAUAAUGAUAACGCGUCUCCCUCCUAAGGAGAAGACUGCGGGUUCGAGUCCCGUACGGAACG [C5A G12A G18A], the yeast fitness is reported as at most 0.5.
With GUUCAGUUGGCAUAAUGAUAACGCGUCUCCCUCCUAAGGAGAAGACUGCGGGUUCGAGUCCCGUUCGGAACG [C5A G12A G18A A65U] the yeast fitness was at most 0.5.
Variant GUUCAGUUGGCCUAAUGGUAACGCGUCUCCCUCCUAAGGAGAAGACUGCGGGUUCGAGUCCCGUACGGAACG [C5A G12C] has a yeast fitness of 0.746.
Work on GUUCAGUUGGCGUAAUAGUACCGCGUCUCCCUGCUAAGGAGAUGACUGCGGGUUCGAGUCCCGUACGGAACG [C5A G17A A21C C33G A43U] yielded a yeast fitness of at most 0.5.
Variant GUUCAGUUGGCGUAAUAGUAACGCGUCUCCCUCCUGAGGAGAAGACUGCGGGUUCGAGUCCCGUACGGAACG [C5A G17A A36G] has a yeast fitness of at most 0.5.
GUUCAGUUGGCGUAAUAGUAACGCGUCUCCCUCCUGAGGAGAAGACUGCGGGUUCGAGUCCCGUACAGUACG [C5A G17A A36G G67A A69U] showed a yeast fitness of at most 0.5.
GUUCAGUUGGCGUAAUAGUAACGCGUCUCCCUCCUAAGGAGAUGACUGCGGGUUUGAGUCCCGUACGGAACG [C5A G17A A43U C55U] gave a yeast fitness of at most 0.5.
Work on GUUCAGUUGGCGUAAUAGUAACGCGUCUCCCUCCUAAGGAGAAGAAUGCGGGUUAGAGUCCCGUACGGAACG [C5A G17A C46A C55A] yielded a yeast fitness of at most 0.5.
Work on GUUCAGUUGGCGUAAUAGUAACGCGUCUCCCUCCUAAGGAGAAGACUGCGGGUUCGAGUCCCGUAUGGAACG [C5A G17A C66U] yielded a yeast fitness of 0.587.
Work on GUUCAGUUGGCGUAAUAGUAACGCAUCUCCCUCCUAAGGAGAAGACUCCGGGUUCGAGUCCCGUACGGAACG [C5A G17A G25A G48C] yielded a yeast fitness of at most 0.5.
In the case of GUUCAGUUGGCGUAAUCGUAACGCGUCUCCCUCCUAAGGAGCAGACUGCGGGUUCGCGUCCCGUACGGAACG [C5A G17C A42C A57C], the yeast fitness is reported as at most 0.5.
With GUUCAGUUGGCGUAAUGAUAACGCAUCUCCUUCCUAAGGAGAAGACCGCGGGUUCGAGUCUCGUACGGAACG [C5A G18A G25A C31U U47C C61U] the yeast fitness was at most 0.5.
For GUUCAGUUGGCGUAAUGCUAACGCGUCUCCCUCCUAAGGAGAAGCCUGCGGGUUCGAGUCCCGUACGAAGCG [C5A G18C A45C G68A A70G], the yeast fitness was at most 0.5.
For GUUCAGUUGGCGUAAUGCUAACGCGUCUCCCUCCUAAGGAGAAGAUUGCGGGUUCGAGUCCCGUACGGAACG [C5A G18C C46U], the yeast fitness was 0.557.
Variant GUUCAGUUGGCGUAAUGCUAACGCGUCUCCCUCCUAAGGAGAAGACUCCGGGUUCGAGUCCCGUCCGGAACG [C5A G18C G48C A65C] has a yeast fitness of at most 0.5.
